Measured values reported in ChEMBL document CHEMBL5678806, “NMS-P937, an orally available, specific small-molecule polo-like kinase 1 inhibitor with antitumor activity in solid and hematologic malignancies” (Mol Cancer Ther, 2012).
Activity calls are given as the source filed them. The rule behind the calls is not given here.

Key:
[1] = molecular target: Tyrosine-protein kinase BTK (Homo sapiens) (UniProt Q06187); assay: Inhibition of N-terminal His6-tagged recombinant full-length human BTK expressed in baculovirus infected Sf21 cells assessed as residual activity at 1 uM relative to control
HeLa = assay: Antiproliferative activity against human HeLa cells assessed as inhibition of cell growth incubated for 72 hrs by cell-titer glo assay; format: functional, cell-based
Method in brief: (§1)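 Cells seeded at 10,000–30,000/cm² (adherent) or 100,000/mL (nonadherent) in medium with 10% fetal calf serum; after 24 h, treated in duplicate with serial dilutions for 72 h. Viable cell number read by CellTiter-Glo luminescence; IC50 from sigmoidal fit; at least two independent experiments.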

NHDF = assay: Cytotoxicity against human NHDF cells assessed as reduction in cell number at 0.5 to 1 uM incubated for 8 hrs followed by compound washout and measured after 24 to 48 hrs by cell titer glow assay; format: toxicity, cell-based; settings: dose 0.5-1 µM
[2] = molecular target: Proto-oncogene tyrosine-protein kinase Src (Homo sapiens) (UniProt P12931); assay: Inhibition of N-Terminal His6-tagged recombinant full-length human c-SRC expressed in Sf21 cells assessed as residual activity at 0.1 uM relative to control
[3] = molecular target: Casein kinase I isoform gamma-2 (Homo sapiens) (UniProt P78368); assay: Inhibition of N-terminal 6His-tagged recombinant human CK1gamma2 ( 18 to end residues) expressed in baculovirus infected Sf21 cells assessed as residual activity at 1 uM relative to control
U2OS = assay: Induction of apoptosis in human U2OS cells assessed as colocalization of cells by measuring activation of caspase 3 incubated for 24 hrs by DRAQ 5 staining based high content imaging assay relative to control; format: functional
NCI-H2170 = assay: Antiproliferative activity against human NCI-H2170 cells assessed as inhibition of cell growth incubated for 72 hrs by cell-titer glo assay; format: functional, cell-based; settings: NCI-H2170, 72 h
Method in brief: (§2)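 Cells from ATCC or ECACC, kept in supplier-recommended medium with 1% penicillin-streptomycin at 37°C, 5% CO₂. Seeded at 10,000–30,000/cm² (adherent) or 100,000/mL (nonadherent) in medium with 10% fetal calf serum. Dosed after 24 h in duplicate with serial dilutions. Viable cells read by CellTiter-Glo 72 h later. IC50 from sigmoidal fit. At least two independent experiments.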

[4] = molecular target: Serine/threonine-protein kinase DCLK2 (Homo sapiens) (UniProt Q8N568); assay: Inhibition of N-terminal 6His-tagged recombinant human DCAMKL2 (376 to end residues) expressed in baculovirus infected Sf21 cells assessed as residual activity at 1 uM relative to control
UACC-62 = assay: Antiproliferative activity against human UACC-62 cells assessed as inhibition of cell growth incubated for 72 hrs by cell-titer glo assay; format: functional, cell-based; settings: UACC-62, 72 h
[5] = molecular target: Mitogen-activated protein kinase 11 (Homo sapiens) (UniProt Q15759); assay: Inhibition of N-terminal GST fusion protein corresponding to full-length human SAPK2b expressed in E. coli assessed as residual activity at 1 uM relative to control
SU-DHL-6 = assay: Antiproliferative activity against human SU-DHL-6 cells assessed as inhibition of cell growth incubated for 72 hrs by cell-titer glo assay; format: functional, cell-based; settings: SU-DHL-6, 72 h
A2780 [6] = assay: In vivo inhibition of PLK1 in human A2780 cells xenografted in nu/nu mouse assessed as decreased TCTP phosphorylation on Ser46 at 90 to 120 mg/kg, po administered for 6 to 12 hrs by Western blotting analysis; format: functional, organism-based; settings: dose lower 90.0 mg/kg, dose upper […], time lower 6.0 hrs
SW480 = assay: Antiproliferative activity against human SW480 cells assessed as inhibition of cell growth incubated for 72 hrs by cell-titer glo assay; format: functional, cell-based; settings: SW480, 72 h
[7] = molecular target: Tyrosine-protein kinase HCK (Homo sapiens) (UniProt P08631); assay: Inhibition of N-terminal 6His-tagged recombinant human Hck (230 to 497 residues) expressed in baculovirus infected Sf21 cells assessed as residual activity at 1 uM relative to control
A549 = assay: Antiproliferative activity against human A549 cells assessed as inhibition of cell growth incubated for 72 hrs by cell-titer glo assay; format: functional, cell-based; settings: A549, 72 h
Method in brief: (§3)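 Cells seeded 10,000–30,000/cm² (adherent) or 100,000/mL (suspension) in medium with 10% fetal calf serum; after 24 h treated in duplicate with serial dilutions for 72 h. Viable cells read by CellTiter-Glo luminescence; IC50 from sigmoidal fit; at least two independent experiments.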

[8] = molecular target: Cyclin-dependent kinase 2/cyclin E1 (Homo sapiens, UniProt P24941); assay: Inhibition of CDK2/CycE (unknown origin) in presence of [gamma-33P]ATP; format: protein-complex assay
LN-229 = assay: Antiproliferative activity against human LN-229 cells assessed as inhibition of cell growth incubated for 72 hrs by cell-titer glo assay; format: functional, cell-based; settings: LN-229, 72 h; method in brief: as §1
A2780 [9] = assay: Induction of DNA damage in human A2780 cells assessed as H2AX phosphorylation at 0.5 to 1 uM incubated for 8 hrs by Western blotting analysis; format: functional, cell-based; settings: dose 0.5-1 µM
[10] = molecular target: Tyrosine-protein kinase JAK1 (Homo sapiens, UniProt P23458); assay: Inhibition of JAK1 (unknown origin) in presence of [gamma-33P]ATP
A2780 [11] = assay: Induction of mitosis in human A2780 cells xenografted in nu/nu mouse assessed as increased Histone H3 phosphorylation on Ser10 at 60 mg/kg, po administered for 2 to 6 hrs by immunohistochemistry analysis; format: functional, organism-based; settings: time 2-6 hrs
CCRF-CEM = assay: Antiproliferative activity against human CCRF-CEM cells assessed as inhibition of cell growth incubated for 72 hrs by cell-titer glo assay; format: functional, cell-based; method in brief: as §3
[12] = Cmax in nu/nu mouse at 10 mg/kg, po by LC-MS analysis; format: ADME, organism-based; settings: in vivo
NCI-H522 = assay: Antiproliferative activity against human NCI-H522 cells assessed as inhibition of cell growth incubated for 72 hrs by cell-titer glo assay; format: functional, cell-based; settings: NCI-H522, 72 h; method in brief: as §2
LS180 = assay: Antiproliferative activity against human LS180 cells assessed as inhibition of cell growth incubated for 72 hrs by cell-titer glo assay; format: functional, cell-based; settings: LS180, 72 h; method in brief: as §1
[13] = molecular target: High affinity nerve growth factor receptor (Homo sapiens, UniProt P04629); assay: Inhibition of TRKA (unknown origin) in presence of [gamma-33P]ATP
KM12 = assay: Antiproliferative activity against human KM12 cells assessed as inhibition of cell growth incubated for 72 hrs by cell-titer glo assay; format: functional, cell-based; settings: KM12, 72 h; method in brief: as §1
NCI/ADR-RES = assay: Antiproliferative activity against human NCI/ADR-RES cells assessed as inhibition of cell growth incubated for 72 hrs by cell-titer glo assay; format: functional, cell-based; method in brief: as §2
[14] = molecular target: MAP kinase-interacting serine/threonine-protein kinase 2 (Homo sapiens, UniProt Q9HBH9); assay: Inhibition of MNK2 (unknown origin) in presence of [gamma-33P]ATP
CAKI-1 = assay: Antiproliferative activity against human CAKI-1 cells assessed as inhibition of cell growth incubated for 72 hrs by cell-titer glo assay; format: functional, cell-based; settings: CAKI-1, 72 h; method in brief: as §3

Mitogen-activated protein kinase 11 (Homo sapiens), sequence (Q15759 whole entry, the tested form may be a part): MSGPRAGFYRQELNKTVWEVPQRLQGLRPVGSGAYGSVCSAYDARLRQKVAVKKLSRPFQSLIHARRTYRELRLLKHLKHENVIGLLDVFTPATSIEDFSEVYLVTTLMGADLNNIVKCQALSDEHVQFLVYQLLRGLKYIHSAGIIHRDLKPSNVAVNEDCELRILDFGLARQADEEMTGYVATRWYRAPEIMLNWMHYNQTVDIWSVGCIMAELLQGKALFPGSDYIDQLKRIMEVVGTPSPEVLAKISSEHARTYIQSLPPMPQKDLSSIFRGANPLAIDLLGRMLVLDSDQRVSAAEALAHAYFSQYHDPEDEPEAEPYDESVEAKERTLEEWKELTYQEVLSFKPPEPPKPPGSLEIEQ
High affinity nerve growth factor receptor, sequence (P04629 whole entry): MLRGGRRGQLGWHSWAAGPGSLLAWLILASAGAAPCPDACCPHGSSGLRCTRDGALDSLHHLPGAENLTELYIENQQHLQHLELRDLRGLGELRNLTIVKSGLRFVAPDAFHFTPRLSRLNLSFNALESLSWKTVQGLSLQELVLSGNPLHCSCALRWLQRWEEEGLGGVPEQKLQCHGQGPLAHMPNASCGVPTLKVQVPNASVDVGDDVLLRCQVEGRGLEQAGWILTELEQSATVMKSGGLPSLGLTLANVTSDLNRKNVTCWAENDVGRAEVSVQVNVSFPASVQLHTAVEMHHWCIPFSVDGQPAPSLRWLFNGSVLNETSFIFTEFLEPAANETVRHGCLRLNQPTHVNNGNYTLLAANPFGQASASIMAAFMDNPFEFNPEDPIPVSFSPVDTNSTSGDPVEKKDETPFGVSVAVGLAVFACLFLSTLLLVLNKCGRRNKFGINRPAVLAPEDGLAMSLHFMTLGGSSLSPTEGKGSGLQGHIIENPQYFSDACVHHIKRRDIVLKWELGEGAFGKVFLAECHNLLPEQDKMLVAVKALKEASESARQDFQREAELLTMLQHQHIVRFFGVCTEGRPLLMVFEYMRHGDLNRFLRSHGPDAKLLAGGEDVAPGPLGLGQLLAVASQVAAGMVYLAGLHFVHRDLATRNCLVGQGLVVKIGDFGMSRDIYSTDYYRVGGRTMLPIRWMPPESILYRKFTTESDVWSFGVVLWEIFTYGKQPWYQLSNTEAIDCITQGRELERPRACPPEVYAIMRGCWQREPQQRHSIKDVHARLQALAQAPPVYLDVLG
MAP kinase-interacting serine/threonine-protein kinase 2, sequence (Q9HBH9 whole entry): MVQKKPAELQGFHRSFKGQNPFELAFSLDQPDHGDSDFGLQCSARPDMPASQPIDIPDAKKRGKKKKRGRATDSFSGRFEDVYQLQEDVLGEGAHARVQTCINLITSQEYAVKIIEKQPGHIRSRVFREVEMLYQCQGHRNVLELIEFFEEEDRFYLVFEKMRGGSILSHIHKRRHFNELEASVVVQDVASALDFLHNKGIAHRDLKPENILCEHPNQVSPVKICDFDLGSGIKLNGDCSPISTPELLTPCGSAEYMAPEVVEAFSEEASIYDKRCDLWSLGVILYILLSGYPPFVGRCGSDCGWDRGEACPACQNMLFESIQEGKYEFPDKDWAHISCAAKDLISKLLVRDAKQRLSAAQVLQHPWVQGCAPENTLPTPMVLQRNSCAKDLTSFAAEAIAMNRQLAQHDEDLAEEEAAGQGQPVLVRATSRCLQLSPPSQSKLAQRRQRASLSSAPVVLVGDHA
Tyrosine-protein kinase HCK (Homo sapiens), sequence (P08631 2-526 limits assumed): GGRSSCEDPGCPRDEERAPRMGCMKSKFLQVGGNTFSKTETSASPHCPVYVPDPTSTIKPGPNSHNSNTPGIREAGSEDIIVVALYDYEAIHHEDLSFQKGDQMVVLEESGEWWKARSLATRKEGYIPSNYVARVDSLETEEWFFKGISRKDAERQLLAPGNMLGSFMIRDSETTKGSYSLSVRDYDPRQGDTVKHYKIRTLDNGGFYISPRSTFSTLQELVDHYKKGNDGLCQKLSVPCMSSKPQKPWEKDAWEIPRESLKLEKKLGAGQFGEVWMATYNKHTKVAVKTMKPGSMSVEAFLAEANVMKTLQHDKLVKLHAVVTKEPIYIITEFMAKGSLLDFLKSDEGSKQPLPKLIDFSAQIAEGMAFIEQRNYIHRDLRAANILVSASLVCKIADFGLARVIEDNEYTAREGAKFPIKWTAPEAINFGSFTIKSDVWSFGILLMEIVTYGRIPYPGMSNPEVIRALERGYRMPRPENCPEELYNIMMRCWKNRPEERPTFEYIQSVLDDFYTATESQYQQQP
Tyrosine-protein kinase JAK1, sequence (P23458 whole entry): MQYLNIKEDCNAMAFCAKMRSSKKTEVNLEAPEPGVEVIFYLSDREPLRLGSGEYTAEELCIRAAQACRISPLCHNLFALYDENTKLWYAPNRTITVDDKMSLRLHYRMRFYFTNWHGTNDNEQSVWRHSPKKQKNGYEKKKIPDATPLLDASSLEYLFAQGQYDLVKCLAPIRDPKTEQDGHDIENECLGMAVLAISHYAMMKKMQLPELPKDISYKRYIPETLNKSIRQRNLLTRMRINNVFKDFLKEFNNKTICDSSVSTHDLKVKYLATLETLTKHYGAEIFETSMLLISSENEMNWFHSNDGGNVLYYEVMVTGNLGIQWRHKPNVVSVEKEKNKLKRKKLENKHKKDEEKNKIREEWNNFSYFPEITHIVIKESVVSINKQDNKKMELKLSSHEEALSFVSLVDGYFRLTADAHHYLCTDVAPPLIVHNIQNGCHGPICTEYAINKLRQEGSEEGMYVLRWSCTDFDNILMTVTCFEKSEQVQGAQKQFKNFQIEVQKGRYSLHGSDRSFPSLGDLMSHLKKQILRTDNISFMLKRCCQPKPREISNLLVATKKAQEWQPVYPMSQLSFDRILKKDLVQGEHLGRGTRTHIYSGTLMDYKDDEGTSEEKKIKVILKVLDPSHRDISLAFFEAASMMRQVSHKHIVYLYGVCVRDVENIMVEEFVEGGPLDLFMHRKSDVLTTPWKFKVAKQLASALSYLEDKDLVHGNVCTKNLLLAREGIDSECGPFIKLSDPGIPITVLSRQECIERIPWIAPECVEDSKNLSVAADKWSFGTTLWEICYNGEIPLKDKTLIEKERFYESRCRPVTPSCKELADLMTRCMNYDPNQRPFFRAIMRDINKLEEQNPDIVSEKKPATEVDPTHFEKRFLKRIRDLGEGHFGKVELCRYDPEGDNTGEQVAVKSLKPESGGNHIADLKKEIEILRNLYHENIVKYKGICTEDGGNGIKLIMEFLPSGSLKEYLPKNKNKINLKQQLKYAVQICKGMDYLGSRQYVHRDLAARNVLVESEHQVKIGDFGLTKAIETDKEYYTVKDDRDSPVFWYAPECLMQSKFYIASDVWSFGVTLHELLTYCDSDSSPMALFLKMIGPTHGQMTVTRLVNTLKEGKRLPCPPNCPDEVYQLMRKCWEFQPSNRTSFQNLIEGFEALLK
Proto-oncogene tyrosine-protein kinase Src (Homo sapiens), sequence (P12931 2-536 limits assumed): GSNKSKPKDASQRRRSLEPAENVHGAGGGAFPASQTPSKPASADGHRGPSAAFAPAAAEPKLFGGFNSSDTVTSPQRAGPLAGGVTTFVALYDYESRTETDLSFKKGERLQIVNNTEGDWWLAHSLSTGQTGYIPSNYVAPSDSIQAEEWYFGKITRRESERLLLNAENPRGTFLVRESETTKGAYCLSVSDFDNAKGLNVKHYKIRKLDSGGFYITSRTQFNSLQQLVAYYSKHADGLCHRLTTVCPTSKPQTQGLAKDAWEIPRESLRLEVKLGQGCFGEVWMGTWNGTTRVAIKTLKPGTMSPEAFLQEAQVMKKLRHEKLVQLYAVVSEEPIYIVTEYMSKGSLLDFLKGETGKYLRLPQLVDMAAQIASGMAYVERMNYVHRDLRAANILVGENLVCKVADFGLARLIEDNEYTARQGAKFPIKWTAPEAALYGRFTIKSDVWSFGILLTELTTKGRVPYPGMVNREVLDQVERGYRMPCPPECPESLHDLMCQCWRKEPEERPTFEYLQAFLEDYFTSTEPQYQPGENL
Tyrosine-protein kinase BTK (Homo sapiens), sequence (Q06187 whole entry): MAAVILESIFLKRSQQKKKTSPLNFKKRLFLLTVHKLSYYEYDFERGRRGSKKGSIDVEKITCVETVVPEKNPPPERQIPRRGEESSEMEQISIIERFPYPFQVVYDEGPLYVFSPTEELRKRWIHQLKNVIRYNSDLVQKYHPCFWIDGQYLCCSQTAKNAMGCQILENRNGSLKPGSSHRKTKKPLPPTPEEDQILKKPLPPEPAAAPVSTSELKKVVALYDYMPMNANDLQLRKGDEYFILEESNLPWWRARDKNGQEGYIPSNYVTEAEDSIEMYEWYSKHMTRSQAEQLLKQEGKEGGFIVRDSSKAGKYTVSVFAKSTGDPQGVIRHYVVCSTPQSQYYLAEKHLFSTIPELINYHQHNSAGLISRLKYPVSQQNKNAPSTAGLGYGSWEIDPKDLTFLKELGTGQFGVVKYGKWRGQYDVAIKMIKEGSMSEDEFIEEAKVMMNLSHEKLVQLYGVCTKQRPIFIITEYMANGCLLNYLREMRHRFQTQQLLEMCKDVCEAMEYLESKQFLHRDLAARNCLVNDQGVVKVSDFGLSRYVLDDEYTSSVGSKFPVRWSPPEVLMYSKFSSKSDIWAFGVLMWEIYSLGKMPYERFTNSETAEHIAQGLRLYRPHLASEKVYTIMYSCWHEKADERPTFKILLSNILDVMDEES
Casein kinase I isoform gamma-2 (Homo sapiens), sequence (P78368 whole entry, looked up, canonical isoform): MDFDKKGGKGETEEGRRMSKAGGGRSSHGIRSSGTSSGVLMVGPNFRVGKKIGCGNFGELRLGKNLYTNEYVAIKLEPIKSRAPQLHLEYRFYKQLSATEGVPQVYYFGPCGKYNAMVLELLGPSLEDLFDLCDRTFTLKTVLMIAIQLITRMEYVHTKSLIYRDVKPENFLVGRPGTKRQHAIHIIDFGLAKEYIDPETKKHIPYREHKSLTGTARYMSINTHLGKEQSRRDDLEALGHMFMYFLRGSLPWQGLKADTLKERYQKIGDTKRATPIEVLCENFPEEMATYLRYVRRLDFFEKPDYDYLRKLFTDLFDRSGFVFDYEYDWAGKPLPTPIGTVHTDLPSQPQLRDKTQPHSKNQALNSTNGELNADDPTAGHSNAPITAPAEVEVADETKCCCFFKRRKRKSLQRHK

CN1CCN(c2ccc(OC(F)(F)F)c(Nc3ncc4c(n3)-c3c(c(C(N)=O)nn3CCO)CC4)c2)CC1 [ONVANSERTIB]
Activity [1]: 84% | IC50 (HeLa): 60 nM | Activity (NHDF): Toxic | Activity [2]: 43% | Activity [3]: 69% | Activity (U2OS): 13% | IC50 (NCI-H2170): 15 nM | Activity [4]: 90% | IC50 (UACC-62): 103 nM | Activity [5]: 146% | IC50 (SU-DHL-6): 50 nM | inhibition (A2780 [6]): Active | IC50 (SW480): 618 nM | Activity [7]: 118% | IC50 (A549): 175 nM | IC50 [8]: > 10000 nM | IC50 (LN-229): 62 nM | Activity (A2780 [9]): Active | IC50 [10]: > 10000 nM | Activity (A2780 [11]): Active | IC50 (CCRF-CEM): 55 nM | Cmax [12]: 600 nM | IC50 (NCI-H522): 34 nM | IC50 (LS180): 192 nM | IC50 [13]: > 10000 nM | IC50 (KM12): 277 nM | IC50 (NCI/ADR-RES): 1210 nM | IC50 [14]: > 10000 nM | IC50 (CAKI-1): 515 nM
